Laboratory results published in ChEMBL document CHEMBL4024762, “Discovery of N-(3-Carbamoyl-5,5,7,7-tetramethyl-5,7-dihydro-4H-thieno[2,3-c]pyran-2-yl)-lH-pyrazole-5-carboxamide (GLPG1837), a Novel Potentiator Which Can Open Class III Mutant Cystic Fibrosis Transmembrane Conductance Regulator (CFTR) Channels to a High Extent” (J Med Chem, 2018).
In brackets after ≈: the same amount, converted by molar mass. Each block holds one compound with its values, some of them ahead of it. Activity calls are given as the source filed them. The calls are words filed in the database; no cut-off is given here.

How the values were obtained:
[1] = biological target: T1, Cystic fibrosis transmembrane conductance regulator (Homo sapiens, UniProt P13569, G551D); assay: (§1) Potentiation of CFTR G551D mutant (unknown origin) expressed in HEK293 cells incubated for 10 mins in presence of forskolin measured for 2 mins by YFP halide assay; format: cell-based
T1 sequence (P13569 whole entry G551D): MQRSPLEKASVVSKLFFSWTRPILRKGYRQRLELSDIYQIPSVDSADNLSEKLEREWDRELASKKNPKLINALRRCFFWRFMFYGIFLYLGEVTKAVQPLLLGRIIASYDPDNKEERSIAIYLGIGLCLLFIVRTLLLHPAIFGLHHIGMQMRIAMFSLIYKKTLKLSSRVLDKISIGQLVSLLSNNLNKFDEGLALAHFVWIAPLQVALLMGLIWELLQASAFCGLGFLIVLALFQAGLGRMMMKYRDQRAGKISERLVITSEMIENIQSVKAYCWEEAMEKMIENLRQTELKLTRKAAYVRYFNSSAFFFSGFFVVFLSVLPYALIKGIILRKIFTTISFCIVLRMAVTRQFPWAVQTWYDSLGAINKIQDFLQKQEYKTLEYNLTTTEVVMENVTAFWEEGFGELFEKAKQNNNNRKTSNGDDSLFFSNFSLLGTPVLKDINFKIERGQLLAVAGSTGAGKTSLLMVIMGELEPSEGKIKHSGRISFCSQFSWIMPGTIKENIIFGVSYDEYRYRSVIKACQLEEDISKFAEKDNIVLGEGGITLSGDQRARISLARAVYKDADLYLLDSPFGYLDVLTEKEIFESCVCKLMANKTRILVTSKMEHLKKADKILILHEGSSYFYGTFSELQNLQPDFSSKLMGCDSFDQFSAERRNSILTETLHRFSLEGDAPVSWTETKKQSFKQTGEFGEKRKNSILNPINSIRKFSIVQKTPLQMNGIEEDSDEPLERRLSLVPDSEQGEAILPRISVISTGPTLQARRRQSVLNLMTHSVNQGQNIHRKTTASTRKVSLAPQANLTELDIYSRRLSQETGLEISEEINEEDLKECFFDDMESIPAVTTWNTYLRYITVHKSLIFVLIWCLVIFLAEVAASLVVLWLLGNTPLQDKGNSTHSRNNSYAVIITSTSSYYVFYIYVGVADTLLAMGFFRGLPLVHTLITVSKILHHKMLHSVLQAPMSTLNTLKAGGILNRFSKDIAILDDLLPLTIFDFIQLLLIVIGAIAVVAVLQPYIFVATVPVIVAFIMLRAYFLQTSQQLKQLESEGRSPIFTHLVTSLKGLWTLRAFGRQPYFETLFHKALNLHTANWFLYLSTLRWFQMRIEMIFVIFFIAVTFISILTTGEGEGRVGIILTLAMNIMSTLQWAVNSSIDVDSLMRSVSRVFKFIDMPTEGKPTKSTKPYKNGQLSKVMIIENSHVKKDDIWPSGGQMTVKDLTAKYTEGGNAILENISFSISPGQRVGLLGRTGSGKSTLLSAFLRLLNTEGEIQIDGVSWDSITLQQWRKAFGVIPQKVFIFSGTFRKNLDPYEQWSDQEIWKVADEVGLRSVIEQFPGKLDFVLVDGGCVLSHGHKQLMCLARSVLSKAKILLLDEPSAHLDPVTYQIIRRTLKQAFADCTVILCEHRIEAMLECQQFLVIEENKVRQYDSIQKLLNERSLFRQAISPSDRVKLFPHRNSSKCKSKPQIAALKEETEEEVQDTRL
Outline: (§2)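 HEK293 cells transfected with the mutant CFTR (G551D, G178R, S549N or R117H) and YFP (H148Q/I152L/F47L), seeded directly after transfection, then 24 h at 37°C. Treated 10 min at room temperature with 10 µM forskolin plus potentiator. Fluorescence read for 2 min across addition of NaI buffer (375 mM NaI). Activity = 1-(F/F0).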

[2] = biological target: Cystic fibrosis transmembrane conductance regulator (Homo sapiens, UniProt P13569, F508DEL); assay: (§3) Potentiation of CFTR F508del mutant (unknown origin) expressed in human CFBE41o cells incubated for 10 mins in presence of forskolin measured for 7 secs by YFP halide assay; format: cell-based
Chain of Cystic fibrosis transmembrane conductance regulator (Homo sapiens, UniProt P13569, F508DEL) (P13569 as listed by the source): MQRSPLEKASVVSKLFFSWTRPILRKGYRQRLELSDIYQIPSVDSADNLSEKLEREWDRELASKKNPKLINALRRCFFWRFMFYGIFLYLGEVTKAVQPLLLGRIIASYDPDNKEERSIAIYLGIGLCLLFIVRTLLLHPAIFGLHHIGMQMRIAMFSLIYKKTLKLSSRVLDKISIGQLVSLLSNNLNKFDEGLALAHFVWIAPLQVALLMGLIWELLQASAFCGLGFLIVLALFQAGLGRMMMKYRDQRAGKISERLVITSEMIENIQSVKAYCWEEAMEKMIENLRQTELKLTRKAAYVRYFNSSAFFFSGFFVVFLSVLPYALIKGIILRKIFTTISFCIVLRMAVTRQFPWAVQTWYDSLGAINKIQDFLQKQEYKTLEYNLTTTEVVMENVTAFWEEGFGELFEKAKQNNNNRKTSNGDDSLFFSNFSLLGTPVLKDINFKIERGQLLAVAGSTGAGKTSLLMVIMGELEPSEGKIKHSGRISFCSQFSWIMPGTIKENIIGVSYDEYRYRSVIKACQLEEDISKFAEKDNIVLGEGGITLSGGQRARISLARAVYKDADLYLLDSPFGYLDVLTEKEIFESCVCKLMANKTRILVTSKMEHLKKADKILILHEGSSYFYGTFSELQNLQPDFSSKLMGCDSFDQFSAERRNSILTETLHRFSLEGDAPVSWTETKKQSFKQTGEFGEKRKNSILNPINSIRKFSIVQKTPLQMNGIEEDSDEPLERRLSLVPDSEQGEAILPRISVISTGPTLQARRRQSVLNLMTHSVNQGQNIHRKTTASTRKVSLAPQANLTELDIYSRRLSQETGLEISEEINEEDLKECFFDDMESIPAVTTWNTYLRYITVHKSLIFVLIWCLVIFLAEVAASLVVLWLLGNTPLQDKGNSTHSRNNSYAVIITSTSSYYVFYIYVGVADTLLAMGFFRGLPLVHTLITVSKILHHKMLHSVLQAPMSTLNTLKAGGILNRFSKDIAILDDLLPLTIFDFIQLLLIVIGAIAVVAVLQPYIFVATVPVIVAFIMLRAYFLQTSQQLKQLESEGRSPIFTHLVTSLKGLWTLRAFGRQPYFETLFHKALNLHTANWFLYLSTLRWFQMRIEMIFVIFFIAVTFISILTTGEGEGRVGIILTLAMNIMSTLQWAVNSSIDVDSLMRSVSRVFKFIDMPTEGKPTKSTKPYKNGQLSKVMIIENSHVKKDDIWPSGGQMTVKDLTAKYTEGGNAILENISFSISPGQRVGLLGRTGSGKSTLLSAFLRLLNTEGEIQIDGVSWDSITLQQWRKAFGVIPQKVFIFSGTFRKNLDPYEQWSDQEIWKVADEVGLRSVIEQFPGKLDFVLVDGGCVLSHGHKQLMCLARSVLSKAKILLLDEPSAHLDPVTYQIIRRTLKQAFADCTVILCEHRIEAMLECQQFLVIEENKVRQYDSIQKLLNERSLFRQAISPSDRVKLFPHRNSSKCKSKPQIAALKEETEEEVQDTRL
Outline: (§4)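 CFBE41o- cells (CF bronchial line) transduced by adenovirus with F508del CFTR and YFP (H148Q/I152L/F47L). Cells held 24 h at 27°C, then treated 10 min at room temperature with 10 µM forskolin plus potentiator. YFP fluorescence read for 7 s across addition of NaI buffer (137 mM NaI). Activity = 1-(F/F0).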

[3] = system: Cystic fibrosis transmembrane conductance regulator (Homo sapiens), P13569 [F508del]; assay: as §3; format: cell-based; set-up: concentration or dose not given beside the values; outline: as §4
Chain of Cystic fibrosis transmembrane conductance regulator (Homo sapiens), P13569 [F508del] (P13569 as listed by the source): as above

[4] = system: Cystic fibrosis transmembrane conductance regulator (Homo sapiens), P13569 [G551D]; assay: as §1; format: cell-based; set-up: concentration or dose not given beside the values; outline: as §2
Chain of Cystic fibrosis transmembrane conductance regulator (Homo sapiens), P13569 [G551D] (P13569 whole entry G551D): as the sequence (P13569 whole entry G551D) above

[5] = Unbound intrinsic clearance in rat microsomes; format: ADME, Microsome
Outline: (§5)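 Intrinsic clearance in liver microsomes or hepatocytes, corrected for non-specific binding using fraction unbound in microsomes (Fu,mic) or in hepatocyte incubations (Fu,inc).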

[6] = Unbound intrinsic clearance in rat hepatocytes; format: ADME, cell-based, Hepatocyte; outline: as §5
Canis familiaris = assay: Unbound clearance in dog at 1 mg/kg, iv; format: ADME, organism-based, Canis lupus familiaris; details: in vivo
Outline: (§6)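 IV PK in rat and dog at 1 mg/kg. Cl, Cl,unb (L/h/kg), Vd (L/kg) and T1/2 (h) were derived from plasma levels.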

[7] = Volume of distribution in rat at 1 mg/kg, iv; format: ADME, organism-based; details: in vivo; outline: as §6
Rattus norvegicus = assay: Unbound clearance in rat at 1 mg/kg, iv; format: ADME, organism-based; details: in vivo; outline: as §6
[8] = system: Cystic fibrosis transmembrane conductance regulator (Homo sapiens), P13569 [G178R]; assay: Potentiation of CFTR G178R mutant (unknown origin) expressed in HEK293 cells incubated for 10 mins in presence of forskolin measured for 2 mins by YFP halide assay relative to ivacaftor; format: cell-based
Chain of Cystic fibrosis transmembrane conductance regulator (Homo sapiens), P13569 [G178R] (P13569 whole entry G178R): as the sequence (P13569 whole entry G551D) above, with G178R, D551G counted along it

Homo sapiens [9] = assay: Toxicity in human up to 2000 mg administered as single dose
Cytochrome P450 3A4 = Cytochrome P450 3A4 (Homo sapiens, UniProt P08684); assay: Inhibition of CYP3A4 (unknown origin); format: ADME
[10] = biological target: Voltage-gated inwardly rectifying potassium channel KCNH2 (Homo sapiens, UniProt Q12809); assay: Inhibition of human ERG by manual patch clamp method
Chain of Voltage-gated inwardly rectifying potassium channel KCNH2 (Q12809 whole entry): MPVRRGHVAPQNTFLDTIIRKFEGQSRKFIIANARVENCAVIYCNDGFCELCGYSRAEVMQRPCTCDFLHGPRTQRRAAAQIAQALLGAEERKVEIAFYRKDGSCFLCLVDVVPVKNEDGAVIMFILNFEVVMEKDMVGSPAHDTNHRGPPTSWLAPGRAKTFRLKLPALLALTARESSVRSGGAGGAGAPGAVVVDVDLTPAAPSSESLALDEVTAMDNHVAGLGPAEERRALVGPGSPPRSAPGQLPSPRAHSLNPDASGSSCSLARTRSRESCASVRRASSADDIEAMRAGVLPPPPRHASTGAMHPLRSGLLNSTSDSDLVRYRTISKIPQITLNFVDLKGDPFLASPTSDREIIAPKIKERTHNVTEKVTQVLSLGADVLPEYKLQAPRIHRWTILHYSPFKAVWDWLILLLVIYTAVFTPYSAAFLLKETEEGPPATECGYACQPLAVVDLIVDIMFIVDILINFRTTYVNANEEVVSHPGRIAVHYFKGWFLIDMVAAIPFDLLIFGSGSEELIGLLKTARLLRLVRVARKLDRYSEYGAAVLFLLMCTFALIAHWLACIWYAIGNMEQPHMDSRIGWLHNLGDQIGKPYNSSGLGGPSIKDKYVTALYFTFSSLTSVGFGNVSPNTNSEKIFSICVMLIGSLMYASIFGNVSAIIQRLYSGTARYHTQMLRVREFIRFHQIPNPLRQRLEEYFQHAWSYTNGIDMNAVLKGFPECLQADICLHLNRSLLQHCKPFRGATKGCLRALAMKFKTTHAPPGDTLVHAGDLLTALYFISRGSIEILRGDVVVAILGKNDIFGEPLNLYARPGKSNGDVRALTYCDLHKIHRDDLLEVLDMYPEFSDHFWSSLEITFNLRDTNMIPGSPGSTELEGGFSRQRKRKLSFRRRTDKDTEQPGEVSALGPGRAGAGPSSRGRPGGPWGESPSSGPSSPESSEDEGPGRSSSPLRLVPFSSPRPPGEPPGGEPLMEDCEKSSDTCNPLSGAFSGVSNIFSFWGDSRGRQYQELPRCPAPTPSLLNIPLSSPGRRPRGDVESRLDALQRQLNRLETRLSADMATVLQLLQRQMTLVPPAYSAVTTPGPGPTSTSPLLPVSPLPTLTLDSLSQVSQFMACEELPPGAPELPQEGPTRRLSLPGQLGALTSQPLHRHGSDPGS

[11] = Unbound intrinsic clearance in human hepatocytes; format: ADME, cell-based, Hepatocyte
[12] = Cmax in rat at 5 mg/kg, po; format: ADME, organism-based; set-up: dose 5 mg/kg, route oral; details: in vivo
Cytochrome P450 2C9 = Cytochrome P450 2C9 (Homo sapiens, UniProt P11712); assay: Inhibition of CYP2C9 (unknown origin); format: ADME
[13] = biological target: T1, Cystic fibrosis transmembrane conductance regulator; assay: Potentiation of CFTR G551D mutant in primary HBE cells assessed as increase in channel conductivity measured every 2 mins for 20 mins by TECC assay; format: cell-based
Outline: (§7)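 TECC on primary epithelia bathed both sides in NaCl Ringer, pH 7.4, at 37°C. Apical amiloride 100 µM; forskolin 10 µM apical and basolateral. One compound concentration per transwell. EC50 derived from the increase in Ieq. Duplicate or triplicate, mean ± SEM; 10 µM CFTRinh-172 used for specificity.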

[14] = Unbound intrinsic clearance in human microsomes; format: ADME, Microsome
[15] = Clearance in rat at 1 mg/kg, iv; format: ADME, organism-based; details: in vivo; outline: as §6
Homo sapiens [16] = assay: Toxicity in human up to 800 mg, bid administered for 14 days; details: 336 h
[17] = Permeability across apical to basolateral side in MDCK cells; format: ADME, cell-based, Canis lupus familiaris; details: dog, read-out: permeability
[18] = system: Cystic fibrosis transmembrane conductance regulator (Homo sapiens), P13569 [S549N]; assay: Potentiation of CFTR S549N mutant (unknown origin) expressed in HEK293 cells incubated for 10 mins in presence of forskolin measured for 2 mins by YFP halide assay relative to ivacaftor; format: cell-based
Chain of Cystic fibrosis transmembrane conductance regulator (Homo sapiens), P13569 [S549N] (P13569 whole entry S549N): as the sequence (P13569 whole entry G551D) above, with S549N, D551G counted along it

[19] = system: Cystic fibrosis transmembrane conductance regulator (Homo sapiens), P13569 [R117H]; assay: Potentiation of CFTR R117H mutant (unknown origin) expressed in HEK293 cells incubated for 10 mins in presence of forskolin measured for 2 mins by YFP halide assay relative to ivacaftor; format: cell-based
Chain of Cystic fibrosis transmembrane conductance regulator (Homo sapiens), P13569 [R117H] (P13569 whole entry R117H): as the sequence (P13569 whole entry G551D) above, with R117H, D551G counted along it

[20] = Oral bioavailability in dog at 5 mg/kg; format: ADME, organism-based, Canis lupus familiaris; details: in vivo
Outline: (§8)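 F% in rat and dog after a 5 mg/kg PO dose, referenced to the 1 mg/kg IV PK parameters.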

[21] = Thermodynamic solubility of the compound at pH 3; format: physicochemical; details: buffer, read-out: Therm_solubility
[22] = Half life in rat at 1 mg/kg, iv; format: ADME, organism-based; details: in vivo; outline: as §6
[23] = Oral bioavailability in rat at 5 mg/kg; format: ADME, organism-based; details: in vivo; outline: as §8
[24] = AUC in rat at 5 mg/kg, po; format: ADME, organism-based; details: in vivo
[25] = Volume of distribution in dog at 1 mg/kg, iv; format: ADME, organism-based, Canis lupus familiaris; details: in vivo; outline: as §6
[26] = Half life in dog at 1 mg/kg, iv; format: ADME, organism-based, Canis lupus familiaris; details: in vivo; outline: as §6
[27] = AUC in rat at 300 mg/kg, po; format: ADME, organism-based; details: in vivo
[28] = Cmax in rat at 300 mg/kg, po; format: ADME, organism-based; set-up: dose 300 mg/kg, route oral; details: in vivo
Cytochrome P450 2D6 = Cytochrome P450 2D6 (Homo sapiens, UniProt P10635); assay: Inhibition of CYP2D6 (unknown origin); format: ADME
Chain of Cytochrome P450 2D6 (P10635 whole entry): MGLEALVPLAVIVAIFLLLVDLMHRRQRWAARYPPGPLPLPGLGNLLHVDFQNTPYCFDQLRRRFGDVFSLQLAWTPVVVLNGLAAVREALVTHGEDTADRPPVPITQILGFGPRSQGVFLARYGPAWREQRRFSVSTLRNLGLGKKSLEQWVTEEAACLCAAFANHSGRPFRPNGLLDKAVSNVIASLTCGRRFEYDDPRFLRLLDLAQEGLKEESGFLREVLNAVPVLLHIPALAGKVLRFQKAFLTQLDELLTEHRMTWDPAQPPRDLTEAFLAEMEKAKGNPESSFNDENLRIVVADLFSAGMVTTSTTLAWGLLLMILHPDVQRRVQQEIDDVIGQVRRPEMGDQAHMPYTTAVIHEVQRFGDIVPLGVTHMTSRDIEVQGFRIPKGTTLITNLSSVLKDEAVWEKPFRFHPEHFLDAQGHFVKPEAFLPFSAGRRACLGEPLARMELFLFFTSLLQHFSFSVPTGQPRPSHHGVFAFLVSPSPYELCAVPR

[29] = Thermodynamic solubility of the compound at pH 7.4; format: physicochemical; details: buffer, read-out: Therm_solubility
[30] = Clearance in dog at 1 mg/kg, iv; format: ADME, organism-based, Canis lupus familiaris; details: in vivo; outline: as §6
[31] = system: Cystic fibrosis transmembrane conductance regulator (Homo sapiens), P13569 [F508del]; assay: Potentiation of CFTR F508del mutant in primary HBE cells assessed as increase in channel conductivity measured every 2 mins for 20 mins by TECC assay; format: cell-based; outline: as §7
[32] = system: Cystic fibrosis transmembrane conductance regulator (Homo sapiens), P13569 [G551D]; assay: Potentiation of CFTR G551D mutant in primary HBE cells assessed as increase in channel conductivity measured every 2 mins for 20 mins by TECC assay relative to ivacaftor; format: cell-based
[33] = Efflux ratio of permeability in MDCK cells; format: ADME, cell-based, Canis lupus familiaris; details: dog
Cytochrome P450 2C19 = Cytochrome P450 2C19 (Homo sapiens, UniProt P33261); assay: Inhibition of CYP2C19 (unknown origin); format: ADME
Cytochrome P450 1A2 = biological target: T2, Cytochrome P450 1A2 (Homo sapiens, UniProt P05177); assay: Inhibition of CYP1A2 (unknown origin); format: ADME
T2 sequence (P05177 whole entry): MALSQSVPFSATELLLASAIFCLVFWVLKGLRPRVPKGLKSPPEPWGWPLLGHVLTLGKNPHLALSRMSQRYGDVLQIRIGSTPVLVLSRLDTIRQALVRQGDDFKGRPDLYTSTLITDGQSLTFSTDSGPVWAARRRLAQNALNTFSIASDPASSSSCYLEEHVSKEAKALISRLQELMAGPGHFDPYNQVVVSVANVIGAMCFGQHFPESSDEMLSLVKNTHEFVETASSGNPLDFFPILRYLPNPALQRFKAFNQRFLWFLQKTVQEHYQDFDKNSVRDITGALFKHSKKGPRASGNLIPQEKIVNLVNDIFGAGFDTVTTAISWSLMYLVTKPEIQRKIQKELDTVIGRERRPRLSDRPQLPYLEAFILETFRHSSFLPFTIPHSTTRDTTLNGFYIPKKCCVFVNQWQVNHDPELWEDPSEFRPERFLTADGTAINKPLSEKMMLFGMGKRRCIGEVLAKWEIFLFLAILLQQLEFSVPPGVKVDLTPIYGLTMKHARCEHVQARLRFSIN

Homo sapiens [34] = species on record: Homo sapiens; assay: Selectivity ratio of EC50 for CFTR G551D mutant (unknown origin) to EC50 for CFTR F508del mutant (unknown origin)

EC50 [1]: 199 nM | EC50 [2]: 11 nM
SMILES: Cc1[nH]nc(C(=O)Nc2sc3c(c2C(N)=O)CC(C)(C)OC3(C)C)c1Cl

EC50 [2]: 101 nM
SMILES: CC1(C)Cc2c(sc(NC(=O)C3CCNC3=O)c2C(N)=O)C(C)(C)O1 (configuration not stated)

Activity [3]: 72% | EC50 [2]: 652 nM
SMILES: Cc1ccc(C(=O)Nc2sc3c(c2C(N)=O)CCCC3)s1

Activity [4]: 73% | Activity [3]: 81% | EC50 [2]: 13 nM
SMILES: Cc1cc(C(=O)Nc2sc3c(c2C(N)=O)CC(C)(C)OC3(C)C)[nH]n1

EC50 [1]: > 10000 nM | Activity [4]: 18% | CL free [5]: 1400 mL/min/kg | Activity [3]: 71% | EC50 [2]: 326 nM
SMILES: NC(=O)c1c(NC(=O)c2ccccc2Cl)sc2c1CCCC2

EC50 [1]: 130 nM | EC50 [2]: 3 nM
SMILES: CC1(C)Cc2c(sc(NC(=O)c3cc(C(F)(F)F)[nH]n3)c2C(N)=O)C(C)(C)O1

EC50 [2]: 23 nM
SMILES: CC1(C)Cc2c(sc(NC(=O)C3(O)CC3)c2C(N)=O)C(C)(C)O1

CL free [6]: 95 mL/min/kg | CL free (Canis familiaris): 107 mL/min/kg | Vd [7]: 4.8 L/kg | CL free (Rattus norvegicus): 400 mL/min/kg | Efficacy [8]: 158% | EC50 [1]: 339 nM | Activity [4]: 103% | EC50 (Cytochrome P450 3A4): > 100000 nM | CL free [11]: 30 mL/min/kg | Cmax [12]: 331 ng/mL | EC50 (Cytochrome P450 2C9): > 100000 nM | EC50 [13]: 181 nM | CL free [14]: 18.3 mL/min/kg | clearance [15]: 32 mL/min/kg | Papp A→B [17]: 11 ×10⁻⁶ cm/s | Efficacy [18]: 143% | Efficacy [19]: 119% | CL free [5]: 28.3 mL/min/kg | bioavailability [20]: > 100% | solubility thermodynamic [21]: 11 µM (≈ 3.83 µg/mL) | half-life [22]: 1.84 h | bioavailability [23]: 67% | AUC [24]: 1540 ng·h/mL | Vd [25]: 1.4 L/kg | half-life [26]: 3 h | AUC [27]: 68200 ng·h/mL | Cmax [28]: 4670 ng/mL | EC50 (Cytochrome P450 2D6): > 100000 nM | solubility thermodynamic [29]: 8.6 µM (≈ 3 µg/mL) | clearance [30]: 5.33 mL/min/kg | Activity [31]: Active | Activity [32]: 200% | efflux ratio [33]: 2.6 | Activity [3]: 105% | EC50 [2]: 3 nM | EC50 (Cytochrome P450 2C19): > 100000 nM | EC50 (Cytochrome P450 1A2): > 100000 nM
SMILES: CC1(C)Cc2c(sc(NC(=O)c3ccn[nH]3)c2C(N)=O)C(C)(C)O1
Activity (Homo sapiens [9]): Non-Toxic | EC50 [10]: > 33000 nM | Activity (Homo sapiens [16]): Non-Toxic

EC50 [1]: 123 nM | Activity [4]: 83% | Activity [3]: 96% | EC50 [2]: 2 nM
SMILES: Cc1cn[nH]c1C(=O)Nc1sc2c(c1C(N)=O)CC(C)(C)OC2(C)C

EC50 [2]: 147 nM
SMILES: CC1(C)Cc2c(sc(NC(=O)c3ccccc3NS(C)(=O)=O)c2C(N)=O)C(C)(C)O1

Activity [4]: 68% | Activity [3]: 92%
SMILES: Cc1n[nH]c(C(=O)Nc2sc3c(c2C(N)=O)CC(C)(C)OC3(C)C)c1Cl

EC50 [2]: > 10000 nM
SMILES: CC1(C)Cc2c(sc(NC(=O)C3CNC(=O)C3)c2C(N)=O)C(C)(C)O1 (configuration not stated)

Activity [4]: 77% | Activity [3]: 96% | EC50 [2]: 2 nM
SMILES: CC1(C)Cc2c(sc(NC(=O)c3[nH]ncc3Cl)c2C(N)=O)C(C)(C)O1

Activity [4]: 58% | Ratio EC50 (Homo sapiens [34]): 2000 | Activity [3]: 102% | EC50 [2]: 0.54 nM
SMILES: CC(C)(C)CC(O)C(=O)Nc1sc2c(c1C(N)=O)CC(C)(C)OC2(C)C (configuration not stated)

Activity [3]: 3%
SMILES: Cc1ccc(C(=O)Nc2sc3c(c2C(N)=O)CCNC3)s1
